Measurements published in publication PMC9008867 (Therapeutic Advances in Medical Oncology, 2022).
Several values for one entry are separate records, joined by “and”; a condition that tells them apart may be missing. Equal values may be shown once. Read-outs that look alike come from different tables or passages of the source.

Assays:
[1] = system: Asian patients with advanced or metastatic malignancies; test: Adverse events; format: in vivo, human; settings: Schedule 1; patients n (%)
How it was run: (§1)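 Test compound given orally by schedule. Schedule 1: Mon/Thu, 28-day cycle. Schedule 2: Mondays weekly, 28-day cycle. Schedule 3: Mon/Wed for 2 of 3 weeks, 21-day cycle. Schedule 4: Mon/Wed/Fri, 28-day cycle. All patients received anorexia/nausea prophylaxis. AEs were recorded up to 30 days after the last dose and graded every 2 weeks for cycles 1–2, then every 4 weeks.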

[2] = system: Asian patients with advanced or metastatic malignancies; test: Adverse events; format: in vivo, human; settings: Schedule 2; patients n (%)
How it was run: as §1

[3] = Plasma selinexor pharmacokinetics; format: in vivo, human
XPO1 = XPO1 mRNA expression in PBMCs/leukocytes by qRT-PCR pre and post dose; format: in vivo, human; settings: 40 and 50 mg/m^2, 10 patients assessed
tumour biopsies = test: Immunohistochemistry of paired pretreatment and ontreatment tumour biopsies; format: in vivo, human
How it was run: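 Paired pretreatment and on-treatment tumour biopsies came from six consenting dose-escalation patients. IHC covered […], Ki67 for proliferation, and ApopTag and cleaved caspase 3 for apoptosis.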

[4] = system: advanced or metastatic malignancies; test: Antitumour response; format: in vivo, human
How it was run: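 Solid tumours were imaged by CT or MRI and scored by RECIST 1.1. NHL was scored by IWG criteria; CTCL by consensus criteria with mSWAT skin scoring plus nodes, blood and viscera. Response was documented at least once at 8 weeks, then every two cycles. Evaluable patients had ≥1 dose and ≥1 postbaseline scan. Expansion dosing: flat 60 mg on days 1, 4, 8, 11 of 21-day cycles.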

colorectal cancer = test: Exploratory PFS subgroup analysis in advanced colorectal cancer patients; format: in vivo, human
[5] = cited from earlier work
[6] = system: relapsed or refractory diffuse large B cell lymphoma; settings: relapsed or refractory DLBCL; cited from earlier work
[7] = system: metastatic castration-resistant prostate cancer; settings: eight patients with measurable disease at baseline; cited from earlier work
[8] = system: metastatic triple-negative breast cancer; settings: 10 heavily pretreated patients; cited from earlier work
leukocytes = settings: cited from earlier work
[9] = system: human melanoma cell lines; settings: cited from earlier work
[10] = after 6 weeks of treatment vs baseline, lymphoma, thymoma, colorectal carcinoma
[11] = all dose levels, 74 evaluable patients
[12] = phase 1b expansion cohort, 35 evaluable patients
[13] = Caucasian patients, 39 mg/m^2, n = 9

Question: Which results are given for `O=C(/C=C\n1cnc(-c2cc(C(F)(F)F)cc(C(F)(F)F)c2)n1)NNc1cnccn1` [selinexor]?
Answer: Anaemia, Any grade [1]: 1 (16.6) %; Anorexia, Any grade [1]: 4 (66.6) %; Dehydration, Any grade [1]: 1 (16.6) %; Diarrhoea, Any grade [1]: 2 (33.3) %; Fatigue, Any grade [1]: 6 (100) %; Hypokalaemia, Any grade [1]: 2 (33.3) %; Hypomagnesemia, Any grade [1]: 1 (16.6) %; Hyponatremia, Any grade [1]: 6 (100) %; Nausea, Any grade [1]: 1 (16.6) %; Thrombocytopenia, Any grade [1]: 2 (33.3) %; Vomiting, Any grade [1]: 1 (16.6) %; Weight loss, Any grade [1]: 1 (16.6) %; Abdominal discomfort, Any grade [2]: 4 (23.52) %; Abdominal discomfort, G1/G2 [2]: 4 (23.52) %; Anaemia, Any grade [2]: 6 (35.29) %; Anorexia, Any grade [2]: 10 (58.8) %; Back pain, Any grade [2]: 1 (5.88) %; Constipation, Any grade [2]: 1 (5.88) %; Diarrhoea, Any grade [2]: 3 (17.64) %; Edema, Any grade [2]: 1 (5.88) %; Fatigue, Any grade [2]: 14 (82.35) %; Hypokalaemia, Any grade [2]: 2 (11.76) %; Hypomagnesemia, Any grade [2]: 5 (29.41) %; Hyponatremia, Any grade [2]: 11 (64.70) %; Hypophosphatemia, Any grade [2]: 3 (17.64) %; Hypotension, Any grade [2]: 1 (5.88) %; Intention tremor, Any grade [2]: 1 (5.88) %; Mucositis, Any grade [2]: 1 (5.88) %; Nausea, Any grade [2]: 11 (64.70) %; Neutropenia, Any grade [2]: 2 (11.76) %; Palpitation, Any grade [2]: 1 (5.88) %; Pneumonitis, Any grade [2]: 1 (5.88) %; Raised amylase/lipase, Any grade [2]: 1 (5.88) %; Raised amylase/lipase, G1/G2 [2]: 1 (5.88) %; Thrombocytopenia, Any grade [2]: 6 (35.29) %; Vomiting, Any grade [2]: 7 (41.17) %; Weight loss, Any grade [2]: 5 (29.41) %; AUC0-8 dose proportionality ([3]; among 40, 50 and 60 mg/m^2 doses): dose-proportional; predose concentrations after multiple doses ([3]; cycle 1 day 15 or cycle 2 day 8/day 15): either 0 or close to 0; AUC(0-t) ([3]; human, plasma, oral, 40 mg/m2): 5340 ± 1540 ng·h/mL; Cmax ([3]; human, plasma, oral, 40 mg/m2): 567 ± 159 ng/mL; Tmax ([3]; human, plasma, po, 60 mg/m2): 1 to 4 h; mean T1/2 ([3]; oral, 40-60 mg/m^2): ~ 6 h; patients with at least twofold induction of XPO1 mRNA (XPO1; 4 h post dose): nine; patients with greater than twofold mRNA increases in XPO1 (XPO1; 8 h post dose): all 10 patients; apoptosis in tumour samples (IHC) (tumour biopsies; [10]): increase; proliferation in tumour samples (IHC) (tumour biopsies; [10]): marked decrease; XPO1 cargo protein p53 localization in tumour sections (tumour biopsies; patient with NSCLC): nuclear accumulation; patients with prolonged stable disease of more than 12 weeks [4, 11]: 10; prolonged stable disease of more than 12 weeks [4, 11]: 13.5% and 13%; patients with confirmed partial response ([4]; all dose levels, 74 evaluable, two DLBCL, one Hodgkin's lymphoma, one thymoma): four; at least stable disease or better as best response [4, 12]: 37.1%; patients with at least stable disease or better as best response [4, 12]: 13; patients with prolonged stable disease of more than 12 weeks ([4]; phase 1b expansion cohort, all colorectal cancer): four; objective response (confirmed complete and partial response rate) ([4]; whole study): 8%; HR for PFS (colorectal cancer; RAS/PIK3CA pathway mutation vs wild-type, p = 0.09, log-rank): 0.58 (0.25–1.32); median PFS (colorectal cancer; colorectal cancer patients with a RAS/PIK3CA pathway mutation): 86 days; median PFS (colorectal cancer; colorectal cancer patients, RAS/PIK3CA wild-type): 50 days; PFS (colorectal cancer; one heavily pretreated colorectal cancer patient with BRAF V600E somatic mutation): 129 days; AUC0-48 [5, 13]: 5829 ± 1587 ng·h/mL; Cmax [5, 13]: 553 ± 238 ng/mL; Mean half-life ([5]; study KCP-330-002): ~ 6 h; complete response rate [6]: 13%; patients achieving partial response [7]: 25%; patients achieving stable disease as best radiographic response [7]: 50%; objective responses [8]: did not result in any objective responses; PD-1 and CTLA4 gene expression (leukocytes): increase; PD-L1 gene expression [9]: induced
